Bioassay records (PubChem)
This is a sample that favours compounds with a hit; in the whole collection about 4% have one here.
hiPSC survival: enhancers of single-cell hiPSC survival, primary screen, ATPlite luminescence. hit rate 0.044% among 360,000. 100% = ROCK inhibitor wells, 0% = DMSO. survival enhancement, % at 20 µM; in the data active = survival enhancement above about 18%;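 also: cells exposed to compounds for 16 hours before the ATP read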
GRIN3A LBD mod: binders of NR3A ligand-binding domain, primary screen, biophysical, differential scanning fluorimetry, uHTS; Glutamate receptor ionotropic, NMDA 3A (GRIN3A) ligand-binding domain; NR3A LBD differential scanning fluorimetry, Tm shift; 0% = protein alone, 100% = glycine-bound protein; Tm shift relative to glycine control, % at 25 µM; hit rate 2.5% among 340,000; AID 1259313, 2017;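 active = melting temperature shift of at least 10% of the positive control shift, at one fixed dose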
SENP1 inh: human SENP1 catalytic domain inhibitors, primary screen, biochemical, FRET, uHTS; recombinant SENP1 catalytic domain, CyPet-SUMO1-YPet FRET cleavage; hit rate 0.21% among 360,000; inhibition, % at 10 µM; Sentrin-specific protease 1 (Homo sapiens), Q9P0U3;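 active = inhibition at least 30% at 10 µM, raw YFP signal under a set limit, fluorescence ratio 0.5 to 1.5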;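 also: 0% = enzyme with DMSO and 100% = no enzyme wells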
Target sequence (Q9P0U3 419-644 limits assumed): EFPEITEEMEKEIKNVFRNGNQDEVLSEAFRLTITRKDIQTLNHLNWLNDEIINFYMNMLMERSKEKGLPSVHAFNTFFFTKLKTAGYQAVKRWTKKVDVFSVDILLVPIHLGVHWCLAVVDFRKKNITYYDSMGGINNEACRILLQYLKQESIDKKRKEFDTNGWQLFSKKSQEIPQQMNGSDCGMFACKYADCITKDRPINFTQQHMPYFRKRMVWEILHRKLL
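Assay system – human recombinant His6-tagged SENP1 catalytic domain enzyme · Input – SENP1 enzyme, 20 pM final · Buffer or medium – Tris pH 8 buffer plus EDTA, NaCl, BME, BSA, NP40, catalase · Schedule – 50 min reaction at room temperature · Technique – FRET read of cyan and yellow fluorescence · Control set – no-enzyme wells low, DMSO-plus-enzyme wells high control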
Arr AP2 block: inhibitors of beta-arrestin/AP2 binding, primary screen, biochemical, GPCR trafficking, flow cytometry | beta-arrestin 1 C-terminal peptide binding to AP2 beta2-adaptin appendage (human) | FITC-arrestin peptide / GST-AP2 beads; AP2 beta2 appendage carries R879A mutation | inhibition, % at 10 µM | hit rate 0.31% among 340,000 | AID 504490, 2011;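 active = inhibition above a set limit, near 3 SD of compounds lacking own fluorescence, cut at about 54% in these data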;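 also: plate controls were DMSO wells for no effect and 5 µM unlabelled arrestin peptide for full effect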
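System: GST-AP2 R879A glutathione beads; medium: PBS, Tween 20 0.05%, BSA 0.1%; reagent: fluorescein-tagged arrestin peptide at 50 nM final; schedule: pre-incubation 12 min, peptide binding 1 h, room temperature; detection: flow cytometry, FL1 (488/535 nm); read-out: inhibition as reduced fluorescein signal on beads, percent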
FAS TE block: FAS thioesterase domain inhibitors, primary screen, biochemical, fluorescence intensity, uHTS; AID 602261, 2012; inhibition, % at 15 µM; Fatty acid synthase (Homo sapiens), P49327; hit rate 0.67% among 360,000; recombinant FAS-TE, OMFH fluorogenic substrate, fluorescence endpoint;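 active = compounds whose normalised, plate-corrected inhibition of enzyme fluorescence in the single-dose primary screen is 50% or more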;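 also: 0% = DMSO with enzyme and 100% = substrate without enzyme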
H9c2 protect: cardioprotection against H2O2-induced cell death, primary screen, uHTS, H9c2 cells, ATPLite luminescence; H9c2 cardiomyocytes, H2O2 injury protection, 2 h; protection from H2O2 cell death, % at 20 µM; hit rate 0.63% among 360,000;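 active = compounds giving at least 50% protection of heart cells from peroxide-induced death in the single-dose screen, raw or plate-pattern-corrected value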;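 also: 0% = DMSO wells with peroxide and 100% = DMSO wells without peroxide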
An asterisk follows results filed as active.

CCC(CC)C(=O)N(C)c1c(C)nc2c(OCc3ccc(C(F)(F)F)cc3)cccn12 was read as hiPSC survival 3, SENP1 inh 0, FAS TE block 13 and H9c2 protect -9.
For COC(=O)C[C@H]1CC[C@H](NC(=O)Nc2ccccc2F)[C@@H](CO)O1 the results were SENP1 inh 3.
O=C(Nc1cc(-c2ccccc2)[nH]n1)c1ccccc1F was read as hiPSC survival 0, GRIN3A LBD mod 24*, SENP1 inh 2, Arr AP2 block 19, FAS TE block -2 and H9c2 protect -7.
`COc1ccc(-c2c(C#Cc3ccsc3)c3cc(-c4ccc5cc[nH]c5c4)ccc3n2C)cc1` gave hiPSC survival 1, GRIN3A LBD mod 12*, SENP1 inh -24, Arr AP2 block 21, FAS TE block 17 and H9c2 protect 3.
CC(=O)Nc1ccc(S(=O)(=O)c2ccnc3cc(Cl)ccc23)cc1 was read as hiPSC survival 3, SENP1 inh 0, FAS TE block 4 and H9c2 protect -14.
For CCOC(=O)c1[nH]cnc1N=Nc1c(O)ccc2ccccc12 the results were hiPSC survival -1, GRIN3A LBD mod 1, SENP1 inh 62*, Arr AP2 block 3, FAS TE block -3 and H9c2 protect 65*.
COC(=O)c1c(NC(=O)COC(=O)c2ccc(NC(=O)CC#N)cc2)sc2c1CCCCC2 was read as hiPSC survival -1, GRIN3A LBD mod 19*, SENP1 inh -45, Arr AP2 block 5, FAS TE block 12 and H9c2 protect -6.
For CCOC(=O)C1CCN(C(=O)c2ccccc2NC(=O)c2ccc(Cl)cc2)CC1 the results were hiPSC survival 5, GRIN3A LBD mod -6, SENP1 inh 1, Arr AP2 block 34, FAS TE block -2 and H9c2 protect 1.
For Cc1ccc(C)c(C(=O)COC(=O)c2cc([N+](=O)[O-])ccc2N2CCOCC2)c1 the results were hiPSC survival -1, GRIN3A LBD mod 0, SENP1 inh -3, Arr AP2 block 10, FAS TE block 46 and H9c2 protect 0.
`CNC1(C)[C@H]2CC[C@H](C2)C1(C)C` (some centres undefined) gave hiPSC survival 0, GRIN3A LBD mod -3, SENP1 inh 2, Arr AP2 block 2, FAS TE block -5 and H9c2 protect -4.
`CCOCCCNC(=O)CCC(=O)NNc1nc2ccccc2c2nc(-c3ccccc3)nn12` gave hiPSC survival -3, GRIN3A LBD mod -1, SENP1 inh 0, Arr AP2 block 1, FAS TE block -2 and H9c2 protect 54*.
`CCN1CCN(CCC(=O)Nc2ccc(Br)cc2)CC1` gave hiPSC survival 0, GRIN3A LBD mod 10*, SENP1 inh -3, Arr AP2 block 14, FAS TE block -3 and H9c2 protect 7.
Screening CCN(CC)C(=O)Cn1cc(S(=O)(=O)CC(=O)NCCc2ccccc2)c2ccccc21 returned hiPSC survival -1, GRIN3A LBD mod 15*, SENP1 inh 0, Arr AP2 block -7, FAS TE block -2 and H9c2 protect 3.
For Cc1ccc(C(=O)Nc2nc3ccccc3n2CCN2CCCC2)cc1 the results were hiPSC survival -1, GRIN3A LBD mod -5, SENP1 inh 0, Arr AP2 block 8, FAS TE block -10 and H9c2 protect 4.
For O=C(O)CCCN1C(=O)/C(=C/c2ccc(-c3nc4ccccc4s3)o2)SC1=S the results were hiPSC survival 2, GRIN3A LBD mod 26*, SENP1 inh 9, Arr AP2 block 42, FAS TE block -1 and H9c2 protect -28.
`COc1cccc(/C=N/Nc2ncnc3c2ncn3Cc2ccccc2)c1O` gave hiPSC survival 0, GRIN3A LBD mod -5, SENP1 inh 3, Arr AP2 block 8, FAS TE block 7 and H9c2 protect 60*.
`O=C(NCc1ccccc1)C(C1CC1)n1c(=O)c(-c2ccco2)nc2ccccc21` (centres undefined) gave SENP1 inh -45.
`CCc1ccc(-c2cc(N)n(-c3ccccc3)n2)cc1` gave hiPSC survival -4, GRIN3A LBD mod 3, SENP1 inh 13, Arr AP2 block 34, FAS TE block 0 and H9c2 protect -24.
For O=C(N/N=C/c1ccncc1)c1ccc(NC(=O)c2cccc(Cl)c2)cc1 the results were hiPSC survival 3, GRIN3A LBD mod 22*, SENP1 inh 1, Arr AP2 block 7, FAS TE block 0 and H9c2 protect 7.
`CC(Oc1ccc(Cl)cc1Cl)C(=O)NNC(=O)c1ccncc1` (centres undefined) gave hiPSC survival 0, GRIN3A LBD mod 7, SENP1 inh 2, Arr AP2 block 2, FAS TE block -2 and H9c2 protect 1.
Screening O=c1[nH]c(/C(Cl)=C/c2c(F)cccc2Cl)nc2cc(Cl)ccc12 returned hiPSC survival -1, GRIN3A LBD mod -1, SENP1 inh -6, Arr AP2 block 1, FAS TE block -1 and H9c2 protect -7.
`O=C(COc1cccc(C(F)(F)F)c1)Nc1ccc2[nH]ncc2c1` gave hiPSC survival 0, GRIN3A LBD mod 18*, SENP1 inh -6, Arr AP2 block 10, FAS TE block -5 and H9c2 protect -3.
Screening COc1ccc2nc(C)cc(SCC(=O)N/N=C/c3ccc(O)cc3O)c2c1 returned hiPSC survival -1, GRIN3A LBD mod 25*, SENP1 inh -12, Arr AP2 block 6, FAS TE block -5 and H9c2 protect 52*.
Screening CSCCC(NC(=O)c1ccccc1)C(=O)N(C)CC(=O)Nc1ccc(N2CCOCC2)cc1 (centres undefined) returned hiPSC survival 0, GRIN3A LBD mod 13*, SENP1 inh 1, Arr AP2 block -25, FAS TE block 1 and H9c2 protect 13.
